These results are taken from ChEMBL document CHEMBL1128288, “7-Azetidinylquinolones as antibacterial agents. 3. Synthesis, properties and structure-activity relationships of the stereoisomers containing a 7-(3-amino-2-methyl-1-azetidinyl) moiety” (J Med Chem, 1995).

For one data set, the system named is Bacillus subtilis. The data set can be described thus: In vitro antibacterial activity measured as minimum inhibitory concentration was evaluated on Bacillus subtilis ATCC 6633(Bs). It counts as functional. The conditions noted are these: Bacillus subtilis, ATCC 6633; read-out: MIC. The procedure, abridged: (§1)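 Serial 2-fold agar dilution in Mueller Hinton medium, run side by side with reference quinolones. Inoculum 10^5 cfu/mL; compound range 0.007–16 µg/mL.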

Data set [1] deals with Staphylococcus aureus. Briefly: In vivo efficacy as ED50 against Staphylococcus aureus HS-93 by oral administration in mice. The conditions noted are these: Staphylococcus aureus, po; read-out: ED50. It counts as functional. The procedure, abridged: (§2)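 Mice, 4 groups of 10, infected intraperitoneally with slightly more than the LD100 of the organism. A single oral dose was given immediately after infection, with four doses (one per group) chosen from in vitro activity. Survival was scored after one week. ED50 (total dose, mg/kg, protecting 50%) was interpolated among group survival rates.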

In a further data set the test system is Enterobacter cloacae. Briefly: In vitro antibacterial activity measured as minimum inhibitory concentration, was evaluated on Enterobacter cloacae ATCC 23355 (Ecl). The format is functional. The note with it: Enterobacter cloacae, ATCC 23355; read-out: MIC.
The next data set relates to Morganella morganii. The data set can be described thus: In vitro antibacterial activity measured as minimum inhibitory concentration was evaluated on morganella morganii ATCC 8019 (Mm). It counts as functional. The note with it: Morganella morganii, ATCC 8019; read-out: MIC. The procedure, abridged:
as §1

A further data set concerns Enterococcus faecalis. Briefly: In vitro antibacterial activity measured as minimum inhibitory concentration was evaluated on Streptococcus faecalis ATCC 10541 (Sf). It counts as functional. The note with it: Enterococcus faecalis, ATCC 10541; read-out: MIC. The procedure, abridged: as §1
In data set [2] the test system is Staphylococcus epidermidis. Briefly: In vitro antibacterial activity measured as minimum inhibitory concentration was evaluated on Staphylococcus epidermidis ATCC 155-1 (Se). The format is functional. The conditions noted are these: Staphylococcus epidermidis, ATCC 155-1; read-out: MIC. In outline: as §1
Data set [3] deals with Pseudomonas aeruginosa. The data set can be described thus: In vivo efficacy as ED50 against Pseudomonas aeruginosa HS-116 by oral administration in mice. The conditions noted are these: Pseudomonas aeruginosa, po; read-out: ED50. The format is functional. The procedure, abridged:
as §2

In data set [4] the test system is Pseudomonas aeruginosa. Briefly: In vitro antibacterial activity measured as minimum inhibitory concentration was evaluated on Pseudomonas aeruginosa ATCC 10145 (Pa). The conditions noted are these: Pseudomonas aeruginosa, ATCC 10145; read-out: MIC. It counts as functional. In outline:
as §1

The next data set deals with Bacillus cereus. Briefly: In vitro antibacterial activity measured as minimum inhibitory concentration was evaluated on Bacillus cereus ATCC 11778 (Bc). It counts as functional. The conditions noted are these: Bacillus cereus, ATCC 11778; read-out: MIC. In outline:
as §1

The test system of data set [5] is Staphylococcus aureus. Briefly: In vitro antibacterial activity measured as minimum inhibitory concentration was evaluated on Staphylococcus aureus ATCC 25178 (Sa). The format is functional. The note with it: Staphylococcus aureus, ATCC 25178; read-out: MIC. In outline: as §1
A further data set deals with Klebsiella pneumoniae. The data set can be described thus: In vitro antibacterial activity measured as minimum inhibitory concentration was evaluated on klebsiella pneumoniae ATCC 10031 (Kp). It counts as functional. The conditions noted are these: Klebsiella pneumoniae, ATCC 10031; read-out: MIC. In outline: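 Serial 2-fold agar dilution in Mueller Hinton medium, run side by side with reference quinolones.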

The conditions of data set [6]: mouse, in vivo, po, 50 mg/kg.
The next data set deals with Proteus vulgaris. The data set can be described thus: In vitro antibacterial activity measured as minimum inhibitory concentration was evaluated on proteus vulgaris ATCC 8427 (Pv). The format is functional. The conditions noted are these: Proteus vulgaris, ATCC 8427; read-out: MIC. The procedure, abridged:
as §1

The test system of data set [7] is Escherichia coli. Briefly: In vitro antibacterial activity measured as minimum inhibitory concentration, was evaluated on Escherichia coli ATCC 23559(Ec). The format is functional. The note with it: Escherichia coli, ATCC 23559; read-out: MIC. The procedure, abridged: as §1
Data set [8] deals with Escherichia coli. Briefly: In vivo efficacy as ED50 against Escherichia coli HM-42 by oral administration in mice. The format is functional. The note with it: Escherichia coli, po; read-out: ED50. In outline: as §2

Converted amounts (≈) assume the structure as drawn.

On to `C[C@@H]1[C@@H](N)CN1c1cc2c(cc1F)c(=O)c(C(=O)O)cn2-c1ccc(F)cc1F`, for which the MIC (usually the least concentration at which growth counts as inhibited) came to 0.25 µg/mL (≈ 0.62 µM) in the data set on Bacillus subtilis; 1 µg/mL (≈ 2.48 µM) with Enterobacter cloacae; 1 µg/mL (≈ 2.48 µM) with Morganella morganii; 4 µg/mL (≈ 9.92 µM) with Enterococcus faecalis; 0.25 µg/mL (≈ 0.62 µM) in [2]; 8 µg/mL (≈ 19.8 µM) in the data set on Pseudomonas aeruginosa [4]. Further, the MIC in the data set with Bacillus cereus came out at 0.5 µg/mL (≈ 1.24 µM); with Staphylococcus aureus [5], 0.25 µg/mL (≈ 0.62 µM); with Klebsiella pneumoniae it was 0.25 µg/mL (≈ 0.62 µM); in the data set on Proteus vulgaris it was 2 µg/mL (≈ 4.96 µM); in the data set on Escherichia coli [7], 0.5 µg/mL (≈ 1.24 µM). Also, the ED50 (usually the dose that gives a 50% effect, or the effect in half of the subjects) in the data set with Staphylococcus aureus [1] worked out at 16.1 mg/kg; with Pseudomonas aeruginosa [3], 90 mg/kg; in the data set with Escherichia coli [8] it was 10 mg/kg. For the same molecule, in [6], the AUC (in general, the area under the concentration-time curve, a measure of exposure) was found to be 35900 ng·h/mL.
Turning to `C[C@H]1COc2c(N3CC(C)(N)C3)c(F)cc3c(=O)c(C(=O)O)cn1c23`, the minimal inhibitory concentration (MIC) in the data set with Bacillus subtilis is 0.015 µg/mL (≈ 0.0432 µM); in the data set on Enterobacter cloacae, 0.015 µg/mL (≈ 0.0432 µM); in the data set with Morganella morganii, 0.015 µg/mL (≈ 0.0432 µM); with Enterococcus faecalis it was 0.5 µg/mL (≈ 1.44 µM); in [2], 0.12 µg/mL (≈ 0.345 µM); in the data set on Pseudomonas aeruginosa [4], 0.5 µg/mL (≈ 1.44 µM). The MIC in the data set on Bacillus cereus came out at 0.25 µg/mL (≈ 0.72 µM); in the data set with Staphylococcus aureus [5] it was 0.25 µg/mL (≈ 0.72 µM); in the data set on Klebsiella pneumoniae, 0.015 µg/mL (≈ 0.0432 µM); in the data set with Proteus vulgaris it was 0.25 µg/mL (≈ 0.72 µM); in the data set on Escherichia coli [7], 0.015 µg/mL (≈ 0.0432 µM). The ED50 in the data set with Staphylococcus aureus [1] came out at 19.1 mg/kg; in the data set on Pseudomonas aeruginosa [3], 121 mg/kg; in the data set on Escherichia coli [8], 6.7 mg/kg. Also, the AUC in [6] came out at 8500 ng·h/mL.
Turning to `C[C@@H]1[C@@H](N)CN1c1c(F)c(N)c2c(=O)c(C(=O)O)cn(C3CC3)c2c1F`, the MIC in the data set with Bacillus subtilis worked out at 0.015 µg/mL (≈ 0.0412 µM); in the data set on Enterobacter cloacae it was 0.015 µg/mL (≈ 0.0412 µM); in the data set with Morganella morganii it was 0.015 µg/mL (≈ 0.0412 µM); in the data set on Enterococcus faecalis, 0.12 µg/mL (≈ 0.329 µM); in data set [2], 0.015 µg/mL (≈ 0.0412 µM); in the data set with Pseudomonas aeruginosa [4] it was 0.12 µg/mL (≈ 0.329 µM). The minimal inhibitory concentration (MIC) in the data set with Bacillus cereus stood at 0.015 µg/mL (≈ 0.0412 µM); with Staphylococcus aureus [5], 0.015 µg/mL (≈ 0.0412 µM); in the data set with Klebsiella pneumoniae, 0.015 µg/mL (≈ 0.0412 µM); in the data set on Proteus vulgaris, 0.06 µg/mL (≈ 0.165 µM); with Escherichia coli [7], 0.015 µg/mL (≈ 0.0412 µM). For the same molecule, the ED50 with Staphylococcus aureus [1] is 11.4 mg/kg; with Pseudomonas aeruginosa [3], 96 mg/kg; in the data set on Escherichia coli [8], 4.1 mg/kg. This molecule returned an AUC in data set [6] of 11400 ng·h/mL.
`CCn1cc(C(=O)O)c(=O)c2cc(F)c(N3C[C@H](N)[C@H]3C)c(F)c21`: the MIC in the data set on Bacillus subtilis is 0.12 µg/mL (≈ 0.356 µM); in the data set on Enterobacter cloacae, 0.12 µg/mL (≈ 0.356 µM); in the data set with Morganella morganii, 0.12 µg/mL (≈ 0.356 µM); in the data set with Enterococcus faecalis, 2 µg/mL (≈ 5.93 µM); in [2], 0.25 µg/mL (≈ 0.741 µM); with Pseudomonas aeruginosa [4], 2 µg/mL (≈ 5.93 µM). Moreover, the MIC came to 0.25 µg/mL (≈ 0.741 µM) in the data set with Bacillus cereus; 0.25 µg/mL (≈ 0.741 µM) in the data set on Staphylococcus aureus [5]; 0.06 µg/mL (≈ 0.178 µM) in the data set on Klebsiella pneumoniae; 0.5 µg/mL (≈ 1.48 µM) in the data set with Proteus vulgaris; 0.12 µg/mL (≈ 0.356 µM) in the data set with Escherichia coli [7]. The values for the ED50 with Staphylococcus aureus [1], in the data set with Pseudomonas aeruginosa [3] and with Escherichia coli [8] were 5.9 mg/kg, 60 mg/kg and 3.9 mg/kg, respectively. For the same molecule, the area under the curve (AUC) in data set [6] is 21000 ng·h/mL.
As to `C[C@@H]1[C@@H](N)CN1c1nc2c(cc1F)c(=O)c(C(=O)O)cn2-c1ccc(F)cc1F`, the MIC in the data set with Bacillus subtilis amounted to 0.25 µg/mL (≈ 0.618 µM); in the data set with Enterobacter cloacae, 1 µg/mL (≈ 2.47 µM); with Morganella morganii, 1 µg/mL (≈ 2.47 µM); in the data set on Enterococcus faecalis, 4 µg/mL (≈ 9.89 µM); in [2], 0.5 µg/mL (≈ 1.24 µM); in the data set on Pseudomonas aeruginosa [4], 8 µg/mL (≈ 19.8 µM). In addition, the MIC in the data set on Bacillus cereus was 0.5 µg/mL (≈ 1.24 µM); in the data set with Staphylococcus aureus [5], 0.5 µg/mL (≈ 1.24 µM); with Klebsiella pneumoniae, 0.25 µg/mL (≈ 0.618 µM); with Proteus vulgaris it was 2 µg/mL (≈ 4.95 µM); with Escherichia coli [7], 0.5 µg/mL (≈ 1.24 µM). Further, the ED50 with Staphylococcus aureus [1] was 8.6 mg/kg; in the data set on Pseudomonas aeruginosa [3] it was 400 mg/kg; with Escherichia coli [8] it was 10.3 mg/kg. In [6], the area under the curve (AUC) was found to be 28300 ng·h/mL.
For the molecule `C[C@@H]1[C@@H](N)CN1c1c(F)cc2c(=O)c(C(=O)O)cn(-c3ccc(F)cc3)c2c1F`, the MIC in the data set on Bacillus subtilis came to 0.06 µg/mL (≈ 0.149 µM); with Enterobacter cloacae, 0.015 µg/mL (≈ 0.0372 µM); in the data set on Morganella morganii it was 0.12 µg/mL (≈ 0.298 µM); in the data set on Enterococcus faecalis, 1 µg/mL (≈ 2.48 µM); in [2] it was 0.25 µg/mL (≈ 0.62 µM); in the data set with Pseudomonas aeruginosa [4], 0.5 µg/mL (≈ 1.24 µM). Moreover, the minimal inhibitory concentration (MIC) with Bacillus cereus stood at 0.12 µg/mL (≈ 0.298 µM); in the data set on Staphylococcus aureus [5], 0.12 µg/mL (≈ 0.298 µM); in the data set on Klebsiella pneumoniae it was 0.015 µg/mL (≈ 0.0372 µM); in the data set on Proteus vulgaris, 0.25 µg/mL (≈ 0.62 µM); with Escherichia coli [7] it was 0.06 µg/mL (≈ 0.149 µM). Moreover, the results for the median effective dose (ED50) in the data set with Staphylococcus aureus [1], with Pseudomonas aeruginosa [3] and with Escherichia coli [8] were 4.8 mg/kg, 53 mg/kg and 2.1 mg/kg, respectively. The exposure (AUC) in data set [6] came out at 40900 ng·h/mL.
